Here are results for 16 compounds from PubChem BioAssay.

As a reminder, the viability is a read-out of living cells in per cent, often relative to untreated cells. By inhibition is commonly meant the relative decrease from the control value, in per cent.

Test [1] is described as follows: Her2 expression decrease, cell viability multiplex – SKBR3 breast tumor cells, AlphaScreen, ATP viability, primary screen (AID 461;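 active means Her2 level under about 52% in both replicate screens, with viability over 70% of control, limit read from the data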;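 on Her2 level: lower value means less Her2 protein in the cells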;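 on viability: percent of carrier control wells set as 100% viability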). Particulars: SKBR3 Her2 protein level, 18-24 h, measured here: SKBR3 viability, ATP luminescence, at 10 µM. In general terms: Alpha assays give light when donor and acceptor beads are brought close together.
In test [2] the target is Receptor tyrosine-protein kinase erbB-2 (Homo sapiens) (UniProt P04626). The description is as above. The following applies: 18-24 h, at 10 µM, stronger effect = lower value.
The nature of test [3]: reduced viability of SK-BR-3 breast cancer cells – cell-based, 24 h, human, pilot screen (AID 572).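 Further: compound exposure lasted between 18 and 24 h rather than exactly 24 h; 100% = carrier-treated control wells.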 Particulars: SK-BR-3 viability, CellTiter-Glo luminescence, at 10 µM, stronger effect = lower value. For orientation: In ATP-based viability assays light output follows the ATP content of the culture.
Test [4] can be described thus: HUVEC growth inhibition – cell-based, human, primary screen (AID 575;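 active means viability at or below 30% in both replicate assays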;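 further: 100% = median of untreated cell wells with 0.1% DMSO on each plate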). The following applies: HUVEC proliferation, CellTiter-Glo luminescence, 72 h; at 10 µM; stronger effect = lower value. The method in brief:
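material = primary HUVEC, no more than 12 passages | input = 1250 cells per well | controls = vehicle and MePR control wells | measured by = CTG luminescence | times = 72 h compound incubation | format = collagen-coated 384-well format | read-out = % viability vs DMSO wells | doses = single 10 µM dose, 0.1% DMSO, from 5x medium stock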

Test [5] can be described thus: H69AR cell proliferation blockers – human, duplicate replicates, primary screen (AID 580;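 active means viability at or under a set limit in both replicates, limit being median viability minus 3 SD, cut at about 48% in these data, passing the limit was not always enough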;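 further: 100% = mean luminescence of untreated wells and 0% = no signal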). The following applies: H69AR lung tumor cells viability, ATP luminescence, 72 h; at 10 µM; stronger effect = lower value.
Test [6] can be described thus: MRP1 drug-resistance reversers in H69AR cells – cell-based, doxorubicin co-treatment, pilot screen (AID 601;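 active means viability loss from added drug above about 55%, and viability with drug at most 40%, in both replicates, limit read from the data, passing the limit was not always enough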). The following applies: CellTiter-Glo, 72 h, at 10 µM; for differential viability (reversal): stronger effect = higher value.
The nature of test [7]: yeast transport mutant growth inhibition pilot in 384-well plates, post-Golgi transport modulator project (AID 636; in the data active means inhibition above about 31%). Particulars: absorbance 615 nm, about 18 h, stronger effect = higher value.
Test [8] is described as follows: growth suppression of yeast trafficking mutant, preliminary HTS, modulators of trafficking downstream of Golgi apparatus project, 1536-format plate, OD 615 nm (AID 637; in the data active means inhibition above about 30%). The following applies: yeast transport mutant growth, absorbance 615 nm, 18 h; stronger effect = higher value.
The mark [9] stands for this setting: H69AR cells + 2 uM doxorubicin, measured here: viability with 2 uM doxorubicin, stronger effect = lower value.
Where [10] appears, read: H69AR cells, compound alone cytotoxicity.

Activity calls are given as the source filed them.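 How the source made its calls, unless noted: active means viability at or below 10% of carrier control in both of two separate runs; inconclusive means viability at or below 10% in only one of the two runs; inactive means the rest.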

Chain of Receptor tyrosine-protein kinase erbB-2 (Homo sapiens) (P04626 whole entry, looked up): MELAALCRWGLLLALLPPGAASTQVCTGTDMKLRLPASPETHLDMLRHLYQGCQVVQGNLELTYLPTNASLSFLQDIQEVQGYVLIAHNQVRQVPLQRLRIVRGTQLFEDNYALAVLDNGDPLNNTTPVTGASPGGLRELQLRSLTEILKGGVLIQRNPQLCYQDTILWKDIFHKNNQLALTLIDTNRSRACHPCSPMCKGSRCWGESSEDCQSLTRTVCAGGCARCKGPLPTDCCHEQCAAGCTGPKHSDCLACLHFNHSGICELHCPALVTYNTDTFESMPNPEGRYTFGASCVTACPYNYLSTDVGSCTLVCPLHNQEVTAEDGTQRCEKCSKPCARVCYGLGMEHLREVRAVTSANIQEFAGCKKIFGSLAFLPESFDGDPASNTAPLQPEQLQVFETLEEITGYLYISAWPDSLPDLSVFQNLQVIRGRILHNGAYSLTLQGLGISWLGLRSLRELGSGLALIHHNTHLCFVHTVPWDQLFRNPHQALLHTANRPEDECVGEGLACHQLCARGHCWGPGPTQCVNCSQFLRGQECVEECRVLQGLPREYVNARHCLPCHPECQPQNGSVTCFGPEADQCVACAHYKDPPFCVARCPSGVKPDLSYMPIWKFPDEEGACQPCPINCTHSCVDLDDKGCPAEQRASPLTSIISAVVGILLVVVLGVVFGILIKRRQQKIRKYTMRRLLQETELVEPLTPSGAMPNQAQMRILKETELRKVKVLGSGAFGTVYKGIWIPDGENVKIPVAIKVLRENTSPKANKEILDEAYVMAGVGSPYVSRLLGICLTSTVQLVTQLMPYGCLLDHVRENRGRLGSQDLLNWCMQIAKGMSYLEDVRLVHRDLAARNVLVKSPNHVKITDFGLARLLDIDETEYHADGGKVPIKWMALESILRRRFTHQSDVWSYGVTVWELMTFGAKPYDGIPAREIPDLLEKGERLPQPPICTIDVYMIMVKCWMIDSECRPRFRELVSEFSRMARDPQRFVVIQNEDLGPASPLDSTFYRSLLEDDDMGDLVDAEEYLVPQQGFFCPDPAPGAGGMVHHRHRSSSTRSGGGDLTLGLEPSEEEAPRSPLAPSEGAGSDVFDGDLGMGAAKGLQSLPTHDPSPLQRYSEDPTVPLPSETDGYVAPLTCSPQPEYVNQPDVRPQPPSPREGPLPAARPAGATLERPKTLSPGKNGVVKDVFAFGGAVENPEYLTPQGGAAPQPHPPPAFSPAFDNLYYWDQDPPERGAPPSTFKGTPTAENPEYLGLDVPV

For `COc1cccc(-n2c(C)nc3c(cnn3-c3ccc(C)cc3)c2=O)c1`, the viability in test [1] was 86%; in test [3], 86% (inactive); in test [4] it was 79.6% (inactive); in test [5], 90.4% (inactive); in test [6] (setting [9]) it was 102%; in test [6] (setting [10]), 90.4%. Also, in test [2], the Her2 level was 102% (inactive). For the same compound, the differential viability (reversal) in test [6] (H69AR cells + 2 uM doxorubicin) was -12% (inactive). For the same compound, the inhibition in test [7] is 0.66% (inactive); in test [8] it was -10.5% (inactive).

As to `Cc1ccccc1-c1noc(N)c1C#N`, the viability in test [1] was 110%; in test [3] it was 110% (inactive); in test [4] it was 92.3% (inactive); in test [5], 90% (inactive); in test [6] (setting [9]), 88.6%; in test [6] (setting [10]), 90%. In test [2], the Her2 level was 70.5% (inactive). In addition, the differential viability (reversal) in test [6] (H69AR cells + 2 uM doxorubicin) was 1.42% (inactive). The inhibition in test [7] was -5.68% (inactive); in test [8], 4% (inactive).

For `O=C(O)Cn1cc2c(n1)CCCC2`, the viability in test [1] was 96%; in test [3], 96% (inactive); in test [4], 93.9% (inactive); in test [5] it was 98% (inactive); in test [6] (setting [9]), 94%; in test [6] (setting [10]) it was 98%. In addition, in test [2], the Her2 level is 98% (inactive). For the same compound, the differential viability (reversal) in test [6] (H69AR cells + 2 uM doxorubicin) is 3.98% (inactive). Besides, the inhibition in test [7] was -2% (inactive); in test [8], 5.41% (inactive).

Take `COCCSc1ccccc1C(=O)Nc1cc(C)on1`: the viability is 91% in test [1]; 91% (inactive) in test [3]; 95.4% (inactive) in test [4]; 94.5% (inactive) in test [5]; 89.8% in test [6] (setting [9]); 94.5% in test [6] (setting [10]). The Her2 level in test [2] is 90% (inactive). For the same compound, the differential viability (reversal) in test [6] (H69AR cells + 2 uM doxorubicin) is 4.69% (inactive). Moreover, the inhibition in test [7] was 0.39% (inactive); in test [8] it was -2.74% (inactive).

For the compound `COc1ccc(S(=O)(=O)Nc2ccc(S(=O)(=O)N3CCCCC3)cc2)cc1OC`, the viability in test [1] was 92%; in test [3], 92% (inactive); in test [4], 95.8% (inactive); in test [5], 91.3% (inactive); in test [6] (setting [9]) it was 94.9%; in test [6] (setting [10]) it was 91.3%. The Her2 level in test [2] is 100% (inactive). Further, the differential viability (reversal) in test [6] (H69AR cells + 2 uM doxorubicin) was -3.68% (inactive). Besides, the inhibition is 0.13% (inactive) in test [7] and -2% (inactive) in test [8].

Turning to `O=C(COc1ccc(S(=O)(=O)NC2CCCCC2)cc1Cl)NCC1CCCO1` (stereo not given), the viability in test [1] is 88.5%; in test [3] it was 88.5% (inactive); in test [4], 98.6% (inactive); in test [5], 89.4% (inactive); in test [6] (setting [9]), 89%; in test [6] (setting [10]), 89.4%. Besides, the Her2 level in test [2] is 98% (inactive). Further, the differential viability (reversal) in test [6] (H69AR cells + 2 uM doxorubicin) was 0.36% (inactive). In addition, the inhibition in test [7] is -5.07% (inactive); in test [8] it was -7.78% (inactive).

For `CCC(C)NC(=O)c1ccccc1NC(=O)C(C)N(c1ccccc1)S(C)(=O)=O` (stereo not given), the viability in test [1] was 93%; in test [3], 93% (inactive); in test [4], 89.5% (inactive); in test [5], 94.5% (inactive); in test [6] (setting [9]), 102%; in test [6] (setting [10]), 94.5%. Further, the Her2 level in test [2] was 102% (inactive). Besides, the differential viability (reversal) in test [6] (H69AR cells + 2 uM doxorubicin) was -7.6% (inactive). Also, the results for the inhibition in test [7] and in test [8] were -4.19% (inactive) and 5.57% (inactive), respectively.

With `O=C(Cc1c(F)cccc1Cl)Nc1ccncc1`, the viability was 92% in test [1]; 92% (inactive) in test [3]; 97.5% (inactive) in test [4]; 86.4% (inactive) in test [5]; 91.9% in test [6] (setting [9]); 86.4% in test [6] (setting [10]). The Her2 level in test [2] was 91.5% (inactive). The differential viability (reversal) in test [6] (H69AR cells + 2 uM doxorubicin) was -5.46% (inactive). Further, the inhibition in test [7] was -5.2% (inactive); in test [8] it was -0.48% (inactive).

`CN(Cc1cccs1)C(=O)CCc1ccc(S(=O)(=O)N2CCOCC2)cc1`: the viability in test [1] was 97.5%; in test [3] it was 97.5% (inactive); in test [4], 111% (inactive); in test [5], 87.4% (inactive); in test [6] (setting [9]), 97.6%; in test [6] (setting [10]), 87.4%. Also, the Her2 level in test [2] was 116% (inactive). In addition, in test [6] (H69AR cells + 2 uM doxorubicin), the differential viability (reversal) was -10.2% (inactive). In addition, the inhibition in test [7] was -5.06% (inactive); in test [8] it was -12.5% (inactive).

Consider `COC(=O)c1cccc(NC(=O)Cc2coc3cc(OC)ccc23)c1`, for which the viability in test [1] was 102%; in test [3], 102% (inactive); in test [4] it was 87.1% (inactive); in test [5], 94.2% (inactive); in test [6] (setting [9]) it was 78.6%; in test [6] (setting [10]), 94.2%. Besides, the Her2 level in test [2] was 96.5% (inactive). In addition, in test [6] (H69AR cells + 2 uM doxorubicin), the differential viability (reversal) is 15.6% (inactive). Besides, the values for the inhibition in test [7] and in test [8] were 3.51% (inactive) and -6.19% (inactive), respectively.

Take `CCOC(=O)C1=C(CN2CCOCC2)NC(=O)NC1c1cc(C)ccc1C` (stereo not given): the viability in test [1] was 92%; in test [3], 92% (inactive); in test [4], 101% (inactive); in test [5], 78.9% (inactive); in test [6] (setting [9]), 62.2%; in test [6] (setting [10]) it was 78.9%. Besides, in test [2], the Her2 level was 89% (inactive). In addition, the differential viability (reversal) in test [6] (H69AR cells + 2 uM doxorubicin) is 16.7% (inactive). Besides, the inhibition in test [7] is -6.76% (inactive); in test [8], 4.33% (inactive).

For `O=S1(=O)CC(N2CCCCC2)C(N2CCCCC2)C1` (stereo not given), the viability in test [1] was 104%; in test [3], 104% (inactive); in test [4], 108% (inactive); in test [5], 95.3% (inactive); in test [6] (setting [9]) it was 78.3%; in test [6] (setting [10]), 95.3%. For the same compound, in test [2], the Her2 level was 91.5% (inactive). Besides, the differential viability (reversal) in test [6] (H69AR cells + 2 uM doxorubicin) was 16.9% (inactive). Further, the values for the inhibition in test [7] and in test [8] were -2.99% (inactive) and 1.27% (inactive), respectively.

As for `N#Cc1c(N)n(CCNC(=O)c2cccs2)c2nc3ccccc3nc12`, the viability is 82.5% in test [1]; 82.5% (inactive) in test [3]; 97.9% (inactive) in test [4]; 90.9% (inactive) in test [5]; 98.5% in test [6] (setting [9]); 90.9% in test [6] (setting [10]). In addition, in test [2], the Her2 level was 84.5% (inactive). For the same compound, the differential viability (reversal) in test [6] (H69AR cells + 2 uM doxorubicin) is -7.67% (inactive). The figures for the inhibition in test [7] and in test [8] were -5.6% (inactive) and -0.16% (inactive), respectively.

As to `O=C(CCSc1nc(-c2ccco2)cc(C(F)(F)F)n1)Nc1ccc2c(c1)OCO2`, the viability in test [1] is 83%; in test [3], 83% (inactive); in test [4], 56.3% (inactive); in test [5], 78.4% (inactive); in test [6] (setting [9]), 88.5%; in test [6] (setting [10]), 78.4%. For the same compound, the Her2 level in test [2] is 94.5% (inactive). Also, in test [6] (H69AR cells + 2 uM doxorubicin), the differential viability (reversal) is -10.1% (inactive). The figures for the inhibition in test [7] and in test [8] were -7.47% (inactive) and 3.81% (inactive), respectively.

In the case of `Cc1c(C(=O)NCCC2=CCCCC2)oc2ccc(S(=O)(=O)N3CCC4(CC3)OCCO4)cc12`, the viability in test [1] is 94.5%; in test [3], 94.5% (inactive); in test [4], 49.1% (inactive); in test [5] it was 48.1% (active); in test [6] (setting [9]), 52.4%; in test [6] (setting [10]) it was 48.1%. The Her2 level in test [2] is 104% (inactive). The differential viability (reversal) in test [6] (H69AR cells + 2 uM doxorubicin) is -4.29% (inactive). Moreover, the results for the inhibition in test [7] and in test [8] were -10.8% (inactive) and -11.5% (inactive), respectively.

Take `CC(C)(C)C(=O)/C=C(\N)c1ccccn1`: the viability in test [1] is 102%; in test [3], 102% (inactive); in test [4] it was 119% (inactive); in test [5], 100% (inactive); in test [6] (setting [9]) it was 97.8%; in test [6] (setting [10]), 100%. Also, in test [2], the Her2 level is 94.5% (inactive). Moreover, the differential viability (reversal) in test [6] (H69AR cells + 2 uM doxorubicin) was 2.67% (inactive). For the same compound, the inhibition was -1.04% (inactive) in test [7] and -4.92% (inactive) in test [8].
